The values below come from ChEMBL document CHEMBL1649062, “Integration of lead optimization with crystallography for a membrane-bound ion channel target: discovery of a new class of AMPA receptor positive allosteric modulators” (J Med Chem, 2011).

Broadly, the EC50 is the concentration giving half of the maximal effect. As usually defined, the kinetic solubility is the concentration staying in solution when a stock, usually in DMSO, is diluted into the medium. What is called IC50 is the concentration needed to halve the response being measured. Read a high IC50 as lower potency. The term Papp denotes the rate of passage across a membrane or cell layer, normalised by area and donor concentration. By logD is commonly meant the decadic logarithm of the distribution of all forms, ionised or not, between an organic phase and buffer at a given pH. A lower logD goes with lower lipophilicity. The term AUC(0-t) denotes the area under the concentration-time curve up to a stated or last time point. Low values mean less exposure, high ones more exposure. As a reminder, the Cmax is the peak of the concentration-time curve. One may read the CL/F as clearance divided by bioavailability, as obtained after extravascular dosing. One may read the AUC as concentration integrated over time. By Kp is commonly meant the ratio of the level in a tissue or fluid to that in plasma or blood.

The target in series [1] is T1, Glutamate receptor 2 (Homo sapiens, UniProt P42262). Description: Allosteric modulation of human recombinant GluA2 receptor flip isoform expressed in HEK293 cells assessed as potentiation of glutamate-induced calcium influx by Fluo-4/FLIPR method. Type of series: cell-based. In outline: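 Stable GluA2 flip (unedited) cell line grown in DMEM/F12 with 10% FBS and seeded to confluence 2-3 days before use. Cells washed in HEPES buffer (pH 7.3) and loaded with 2 μM Fluo-4 AM for 60 min at room temperature. On FLIPR, compound was added 5 min before 100 μM glutamate. pEC50 and asymptotic maximum are relative to the maximal response to cyclothiazide, n ≥ 3.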

A short description of series [2]: Kinetic solubility of the compound in phosphate buffered saline of pH 7.4. Format: physicochemical. The essentials: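 Kinetic solubility: 10 mM DMSO stock, 5 μL diluted to 100 μL with pH 7.4 phosphate-buffered saline, equilibrated 1 h at room temperature, filtered, filtrate quantified by calibrated flow-injection chemiluminescent nitrogen detection.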
A further series concerns the target Cytochrome P450 2D6 (Homo sapiens, UniProt P10635). Description: Inhibition of human CYP2D6 by fluorescence assay. Type of series: ADME. The essentials: (§1)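 Recombinant human CYP bactosomes (0.1 mg/mL) in 50 mM potassium phosphate pH 7.4, preincubated 10 min at 37 °C with test compound (0.1-10 μM, 7 concentrations) and fluorogenic substrate. Substrates: ethoxyresorufin 0.5 μM (1A2), FCA 50 μM (2C9), BMC 10 μM (2C19), MMC 10 μM (2D6), DEF 1 μM or 7-BQ 25 μM (3A4). Reaction started with NADPH regenerating system; metabolite formation read over 10 min. IC50 from percent of control rate; miconazole control; triplicate.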

A further series concerns the target Cytochrome P450 2C19 (Homo sapiens, UniProt P33261). Description: Inhibition of human CYP2C19 by fluorescence assay. Format: ADME. In outline: as §1
For the next series, the target named is Cytochrome P450 2C9 (Homo sapiens, UniProt P11712). Description: Inhibition of human CYP2C9 by fluorescence assay. Format: ADME. In outline: as §1
Another series deals with T2, Cytochrome P450 1A2 (Homo sapiens, UniProt P05177).
T2 sequence (P05177 whole entry): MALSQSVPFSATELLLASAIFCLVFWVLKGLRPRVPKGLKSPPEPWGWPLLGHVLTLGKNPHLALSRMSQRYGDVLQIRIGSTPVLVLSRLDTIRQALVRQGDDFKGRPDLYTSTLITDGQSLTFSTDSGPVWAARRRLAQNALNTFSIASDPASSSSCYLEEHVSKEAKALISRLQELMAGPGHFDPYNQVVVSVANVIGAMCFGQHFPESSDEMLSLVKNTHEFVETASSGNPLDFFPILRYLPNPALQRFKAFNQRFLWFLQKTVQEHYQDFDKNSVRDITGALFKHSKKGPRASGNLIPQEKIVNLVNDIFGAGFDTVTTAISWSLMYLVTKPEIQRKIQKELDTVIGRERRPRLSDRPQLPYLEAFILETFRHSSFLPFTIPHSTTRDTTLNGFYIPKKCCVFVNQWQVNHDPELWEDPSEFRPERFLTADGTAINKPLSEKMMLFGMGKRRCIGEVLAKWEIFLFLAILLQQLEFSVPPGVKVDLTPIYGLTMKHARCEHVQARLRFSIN
Description: Inhibition of human CYP1A2 by fluorescence assay. Format: ADME. The essentials: as §1

For another series, the target named is Cytochrome P450 3A4 (Homo sapiens, UniProt P08684). Description: Inhibition of human CYP3A4 by fluorescence assay. Type of series: ADME. In outline:
as §1

Series [3] is described as follows: Plasma protein binding in rat at 3 mg/kg, po. Format: ADME, organism-based. Also noted: dose 3 mg/kg, route oral. The note with it: read-out: PPB (converted).
Series [4] deals with Brain. Description: Brain tissue binding in rat at 3 mg/kg, po. Format: ADME, organism-based. Set-up: dose 3 mg/kg, route oral. The note with it: in vivo.
Series [5] can be described thus: Apparent permeability of the compound. The note with it: not told. Format: ADME. In outline: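 Artificial membrane permeability: donor holds 10 mM sample in pH 7.05 phosphate buffer with 0.5% hydroxypropylcyclodextrin. Membrane is 1.8% phosphatidylcholine and 1% cholesterol in decane. Donor and acceptor concentrations measured by LCMS after 3 h at room temperature; permeability expressed in nm/s.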

Series [6] is described as follows: Distribution coefficient, log D of the compound at pH 7.4. Type of series: physicochemical. To be noted: octanol/water.
A short description of series [7]: AUC (0 to t) in rat blood at 3 mg/kg, po. The note with it: whole blood. Format: ADME, organism-based. Also noted: dose 3 mg/kg, route oral.
Series [8] in a line: Cmax in rat blood at 3 mg/kg, po. Format: ADME, organism-based. Also noted: dose 3 mg/kg, route oral. The note with it: whole blood.
The nature of series [9]: Blood Clearance in rat at 3 mg/kg, po. Format: ADME, organism-based. Also noted: dose 3 mg/kg, route oral. To be noted: whole blood. The essentials: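 Rats dosed orally at 3 mg/kg; blood sampled via the hepatic portal vein and heart. Estimated clearance derived from in vivo hepatic extraction, taking rat liver blood flow as 85 (mL/min)/kg.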
Series [10] deals with T1, Glutamate receptor 2. Description: Allosteric modulation of human recombinant GluA2 receptor flip isoform expressed in HEK293 cells assessed as potentiation of glutamate-induced calcium influx by Fluo-4/FLIPR method relative to cyclothiazide. Type of series: cell-based. In outline: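 Stable GluA2 flip (unedited) cells seeded to confluence 2-3 days before assay; washed in HEPES buffer (145 NaCl, 5 KCl, 2 CaCl2, 1 MgCl2, 5.5 glucose, pH 7.3), loaded with 2 μM Fluo4-AM 60 min at room temperature. FLIPR dual addition: compound 5 min before 100 μM glutamate; fluorescence rise expressed against maximal cyclothiazide response, fitted pEC50 and Asym max; n ≥ 3.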

In series [11] the test system is Rattus norvegicus. Description: Neurotoxicity in Lister Hooded rat assessed proconvulsant effect at 150 mg/kg, ip by MEST test. Format: toxicity, organism-based. Also noted: dose 150 mg/kg, route intraperitoneal. To be noted: in vivo. In outline: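 Male Lister Hooded rats pretreated with compound, saline vehicle or picrotoxin 30 min before corneal electroshock (CC50 about 60–70 mA, 0.1 ms); tonic and tonic-clonic seizure threshold scored; brain concentrations taken from satellite rats sampled right after testing.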

Series [12] relates to Brain. Description: Drug level in Lister Hooded rat assessed per gram of tissue at 150 mg/kg, ip. Type of series: ADME, organism-based. Set-up: dose 150 mg/kg, route intraperitoneal. To be noted: in vivo. The essentials: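 Male Lister Hooded rats pretreated 30 min before the maximal electroshock threshold test with compound or saline vehicle; picrotoxin served as positive control. Corneal current applied, CC50 about 60-70 mA, 0.1 ms. Brain levels measured in satellite rats sampled immediately after testing.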

Series [13] deals with Brain. Description: Drug level in Lister Hooded rat assessed per gram of tissue at 1 mg/kg, ip. The note with it: in vivo. Also noted: dose 1 mg/kg, route intraperitoneal. Type of series: ADME, organism-based. In outline:
(§2)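 Male Lister Hooded rats (n = 9-12/group) tested for reversal of a 24 h delay-induced deficit in novel object recognition. Significant doses flagged. Brain concentrations measured in the study animals at the end of the test.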

Series [14] concerns Brain. Description: Drug level in Lister Hooded rat assessed per gram of tissue at 3 mg/kg, ip. Also noted: dose 3 mg/kg, route intraperitoneal. The note with it: in vivo. Type of series: ADME, organism-based. The essentials:
as §2

Series [15] has as its system Brain. Description: Drug level in Lister Hooded rat assessed per gram of tissue at 10 mg/kg, ip. Format: ADME, organism-based. Set-up: dose 10 mg/kg, route intraperitoneal. To be noted: in vivo. The essentials:
as §2

Series [16] relates to Rattus norvegicus. Description: Cognitive enhancing effect in Wistar rat assessed as reversal of scopolamine-induced amnesic deficit at 10 to 30 mg/kg, ip by passive avoidance test.
Series [17] concerns Brain. Description: Drug level in Lister Hooded rat assessed per gram of tissue at 0.3 mg/kg, ip. Format: ADME, organism-based. Set-up: dose 0.3 mg/kg, route intraperitoneal. To be noted: in vivo. The essentials: as §2
Series [18] deals with Rattus norvegicus. Description: Cognitive enhancing effect in Wistar rat assessed as reversal of scopolamine-induced amnesic deficit at 30 mg/kg, ip by passive avoidance test.
Series [19] in a line: Distribution coefficient, log D of the compound. Format: physicochemical. To be noted: octanol/water.
For series [20], the system named is Rattus norvegicus. Description: AUC ( 0 to t) in rat at 3 mg/kg, po. Type of series: ADME, organism-based, Plasma. To be noted: in vivo. Set-up: dose 3 mg/kg, route oral.
The nature of series [21]: Cmax in rat at 3 mg/kg, po. Type of series: ADME, organism-based. Also noted: dose 3 mg/kg, route oral. To be noted: in vivo.
A further series in a line: in vivo. To be noted: rat, brain and blood, po, 3 mg/kg.

Structures are written as SMILES. ≈ marks a conversion by molar mass, not a printed value. Calls of active or inactive are those of the source.

Chain of Cytochrome P450 2D6 (P10635 whole entry): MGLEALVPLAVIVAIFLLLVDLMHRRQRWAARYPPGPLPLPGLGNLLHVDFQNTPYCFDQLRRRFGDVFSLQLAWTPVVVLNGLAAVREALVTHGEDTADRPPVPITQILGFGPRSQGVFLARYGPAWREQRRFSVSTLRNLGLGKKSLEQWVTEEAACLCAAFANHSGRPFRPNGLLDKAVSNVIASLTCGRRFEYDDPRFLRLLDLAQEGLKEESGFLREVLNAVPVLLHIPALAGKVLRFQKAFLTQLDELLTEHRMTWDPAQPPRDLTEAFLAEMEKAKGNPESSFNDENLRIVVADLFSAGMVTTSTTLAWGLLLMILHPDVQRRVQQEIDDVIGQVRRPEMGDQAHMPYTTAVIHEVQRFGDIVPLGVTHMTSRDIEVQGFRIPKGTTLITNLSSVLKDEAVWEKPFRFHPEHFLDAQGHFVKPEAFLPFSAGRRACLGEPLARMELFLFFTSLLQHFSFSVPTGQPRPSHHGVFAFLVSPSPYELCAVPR
T1 sequence (P42262 whole entry, canonical isoform): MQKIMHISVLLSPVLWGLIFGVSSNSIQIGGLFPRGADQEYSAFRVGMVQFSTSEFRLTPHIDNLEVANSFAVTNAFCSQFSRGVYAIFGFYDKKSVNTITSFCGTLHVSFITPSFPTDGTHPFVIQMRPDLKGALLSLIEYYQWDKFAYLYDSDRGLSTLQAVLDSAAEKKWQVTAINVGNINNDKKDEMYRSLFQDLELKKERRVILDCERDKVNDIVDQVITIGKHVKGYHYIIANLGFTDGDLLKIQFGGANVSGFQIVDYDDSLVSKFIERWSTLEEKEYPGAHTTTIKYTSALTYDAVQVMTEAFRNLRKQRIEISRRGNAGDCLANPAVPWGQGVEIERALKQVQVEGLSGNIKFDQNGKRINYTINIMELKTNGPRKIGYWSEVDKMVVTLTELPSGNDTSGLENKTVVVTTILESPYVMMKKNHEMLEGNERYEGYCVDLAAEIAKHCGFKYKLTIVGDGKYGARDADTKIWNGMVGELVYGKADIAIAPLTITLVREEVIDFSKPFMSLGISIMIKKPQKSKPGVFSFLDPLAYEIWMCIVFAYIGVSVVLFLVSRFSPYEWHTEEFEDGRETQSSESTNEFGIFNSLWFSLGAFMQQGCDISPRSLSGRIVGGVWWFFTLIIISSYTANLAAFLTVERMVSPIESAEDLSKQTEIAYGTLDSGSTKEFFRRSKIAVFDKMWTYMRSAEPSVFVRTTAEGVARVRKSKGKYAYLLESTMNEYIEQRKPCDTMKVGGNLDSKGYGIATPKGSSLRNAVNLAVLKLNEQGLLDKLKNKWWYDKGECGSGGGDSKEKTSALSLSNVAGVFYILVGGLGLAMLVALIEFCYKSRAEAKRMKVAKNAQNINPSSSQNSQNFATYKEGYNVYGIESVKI
Chain of Cytochrome P450 2C19 (P33261 whole entry): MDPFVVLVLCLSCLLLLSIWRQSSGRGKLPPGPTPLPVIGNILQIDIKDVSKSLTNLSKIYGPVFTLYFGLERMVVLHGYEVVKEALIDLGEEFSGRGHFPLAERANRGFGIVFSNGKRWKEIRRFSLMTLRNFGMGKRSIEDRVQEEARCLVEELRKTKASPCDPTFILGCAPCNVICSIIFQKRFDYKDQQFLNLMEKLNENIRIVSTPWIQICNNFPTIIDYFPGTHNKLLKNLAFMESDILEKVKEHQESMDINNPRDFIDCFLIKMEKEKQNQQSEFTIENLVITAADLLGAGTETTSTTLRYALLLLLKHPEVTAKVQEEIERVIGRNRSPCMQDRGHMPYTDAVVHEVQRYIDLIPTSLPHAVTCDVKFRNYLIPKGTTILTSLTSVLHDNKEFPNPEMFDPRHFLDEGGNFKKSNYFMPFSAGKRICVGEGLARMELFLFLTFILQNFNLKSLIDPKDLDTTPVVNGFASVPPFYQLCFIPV
Chain of Cytochrome P450 2C9 (P11712 whole entry): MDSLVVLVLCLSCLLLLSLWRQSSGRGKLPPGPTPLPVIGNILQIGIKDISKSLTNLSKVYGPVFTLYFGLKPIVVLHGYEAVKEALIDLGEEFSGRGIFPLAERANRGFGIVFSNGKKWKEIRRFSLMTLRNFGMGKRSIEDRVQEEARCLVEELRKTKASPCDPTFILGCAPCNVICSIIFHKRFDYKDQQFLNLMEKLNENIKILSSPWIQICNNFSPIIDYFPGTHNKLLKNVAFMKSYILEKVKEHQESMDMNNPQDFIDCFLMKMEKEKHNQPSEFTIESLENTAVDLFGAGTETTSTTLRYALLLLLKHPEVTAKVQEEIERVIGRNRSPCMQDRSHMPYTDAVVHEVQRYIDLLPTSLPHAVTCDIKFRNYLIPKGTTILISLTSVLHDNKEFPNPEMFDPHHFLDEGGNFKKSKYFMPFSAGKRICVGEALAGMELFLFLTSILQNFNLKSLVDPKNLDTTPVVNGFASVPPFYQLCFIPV
Chain of Cytochrome P450 3A4 (P08684 whole entry): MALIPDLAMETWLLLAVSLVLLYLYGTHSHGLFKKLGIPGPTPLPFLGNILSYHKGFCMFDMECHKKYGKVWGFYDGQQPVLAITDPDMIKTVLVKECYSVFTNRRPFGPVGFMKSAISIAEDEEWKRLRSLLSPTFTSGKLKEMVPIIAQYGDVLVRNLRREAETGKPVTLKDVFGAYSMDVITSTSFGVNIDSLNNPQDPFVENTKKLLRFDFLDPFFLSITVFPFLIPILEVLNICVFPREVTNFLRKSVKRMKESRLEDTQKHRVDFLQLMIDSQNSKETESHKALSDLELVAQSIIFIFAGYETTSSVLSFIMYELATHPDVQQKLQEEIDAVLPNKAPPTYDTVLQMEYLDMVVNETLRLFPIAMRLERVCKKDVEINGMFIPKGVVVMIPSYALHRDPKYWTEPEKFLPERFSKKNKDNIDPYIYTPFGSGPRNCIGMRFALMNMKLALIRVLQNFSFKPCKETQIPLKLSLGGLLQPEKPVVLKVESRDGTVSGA

`O=C(c1ccc(-n2nc(C(F)(F)F)c3c2CCOC3)cc1)N1CCCC1`: the EC50 at Glutamate receptor 2 [1] was over 20 µM. The kinetic solubility in series [2] is 192 µg/mL (≈ 526 µM). In addition, the IC50 at Cytochrome P450 2D6, against Cytochrome P450 2C19, on Cytochrome P450 2C9, against Cytochrome P450 1A2 and against Cytochrome P450 3A4 was over 10 µM each time. Also, the fraction unbound in series [3] was 0.137. The “Brain tissue binding (% bound)” value in the series on Brain [4] was found to be 88.4%. The Papp in series [5] came out at 49.5 ×10⁻⁶ cm/s. Also, the logD in [6] worked out at 2.4. The compound further displayed an AUC(0-t) in series [7] of 1330 ng·h/mL. In series [8], the highest level (Cmax) was 551 ng/mL. Besides, in series [9], the CL/F turned out to be 6 mL/min/kg. For the same compound, the Activity at Glutamate receptor 2 [10] was 81%; in the series with Rattus norvegicus [11], “Non-toxic”. Also, the Drug uptake in the series on Brain [12] is 22525 ng/g; with Brain [13], 228 ng/g; with Brain [14], 983 ng/g; in the series with Brain [15] it was 2609 ng/g. Further, the result in the series on Rattus norvegicus [16] was Active.
Regarding `O=C1CCCN1Cc1c(F)cc(-n2nc(C(F)(F)F)c3c2CCOC3)cc1F`, the EC50 on Glutamate receptor 2 [1] was 20 µM. Also, the solubility (kinetic) in series [2] came to 207 µg/mL (≈ 516 µM). Further, the IC50 against Cytochrome P450 2D6, at Cytochrome P450 2C19, against Cytochrome P450 2C9, on Cytochrome P450 1A2 and against Cytochrome P450 3A4 was over 10 µM throughout. Moreover, the fraction unbound in series [3] is 0.064. Further, the “Brain tissue binding (% bound)” value in the series on Brain [4] came out at 96.3%. Also, in series [5], the Papp worked out at 47 ×10⁻⁶ cm/s. In series [6], this compound gave a logD of 2.5. For the same compound, the AUC(0-t) in series [7] is 481 ng·h/mL. The compound further had a Cmax in series [8] of 76 ng/mL. Besides, the CL/F in [9] was 22 mL/min/kg. The Activity at Glutamate receptor 2 [10] is 120%; in the series on Rattus norvegicus [11], “Non-toxic”. The Drug uptake worked out at 8988 ng/g with Brain [12]; 22 ng/g in the series with Brain [17]; 79 ng/g in the series on Brain [13]; 386 ng/g in the series with Brain [14]; 1413 ng/g in the series with Brain [15]. In the series on Rattus norvegicus [18], the result was Active.
On to `CN(C)C(=O)c1ccc(-n2nc(C(F)(F)F)c3c2CCCC3)cc1`, for which the EC50 at Glutamate receptor 2 [1] is 25.1 µM. For the same compound, in series [19], the logD was 3. The solubility (kinetic) in [2] was determined as 138 µg/mL (≈ 409 µM). Also, the IC50 on Cytochrome P450 2D6 amounted to 6 µM. The same compound yielded an exposure (AUC) in the series with Rattus norvegicus [20] of 78 ng·h/mL. The compound also yielded a Cmax in series [21] of 50 ng/mL. The fraction unbound in series [3] is 0.048. The “Brain tissue binding (% bound)” value with Brain [4] turned out to be 98.2%. For the same compound, the Activity at Glutamate receptor 2 [10] came out at 94%. In the series “in vivo”, this compound registered a Kp of 1.3.
